Screening results from PubChem.
Sampled rows, rich in hits. Any-hit rate of the full collection: about 9.4%.
Mdm2 MdmX PPI = human Mdm2/MdmX binding inhibition; inhibition, % at 8 µM; 330,000 compounds, 3% hits; SaOS-2 split-luciferase Mdm2/MdmX complementation, luminescence;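 active means inhibition of at least 50% at 8 µM in the primary screen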
Target sequence (O15151 whole entry, looked up): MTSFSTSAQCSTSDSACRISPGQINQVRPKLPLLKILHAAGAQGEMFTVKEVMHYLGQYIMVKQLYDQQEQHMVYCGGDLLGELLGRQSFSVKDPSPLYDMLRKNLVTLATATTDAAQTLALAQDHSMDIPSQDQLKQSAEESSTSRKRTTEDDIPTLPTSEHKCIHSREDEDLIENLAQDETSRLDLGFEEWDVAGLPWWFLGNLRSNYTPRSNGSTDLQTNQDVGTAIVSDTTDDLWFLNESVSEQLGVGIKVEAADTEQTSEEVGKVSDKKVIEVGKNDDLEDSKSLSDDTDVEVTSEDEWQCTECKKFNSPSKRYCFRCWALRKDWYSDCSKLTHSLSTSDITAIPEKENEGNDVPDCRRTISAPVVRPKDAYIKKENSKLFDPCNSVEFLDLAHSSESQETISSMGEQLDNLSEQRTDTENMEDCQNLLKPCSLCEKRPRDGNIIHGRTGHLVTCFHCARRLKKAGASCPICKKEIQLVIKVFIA
Target sequence (Q00987 whole entry, looked up): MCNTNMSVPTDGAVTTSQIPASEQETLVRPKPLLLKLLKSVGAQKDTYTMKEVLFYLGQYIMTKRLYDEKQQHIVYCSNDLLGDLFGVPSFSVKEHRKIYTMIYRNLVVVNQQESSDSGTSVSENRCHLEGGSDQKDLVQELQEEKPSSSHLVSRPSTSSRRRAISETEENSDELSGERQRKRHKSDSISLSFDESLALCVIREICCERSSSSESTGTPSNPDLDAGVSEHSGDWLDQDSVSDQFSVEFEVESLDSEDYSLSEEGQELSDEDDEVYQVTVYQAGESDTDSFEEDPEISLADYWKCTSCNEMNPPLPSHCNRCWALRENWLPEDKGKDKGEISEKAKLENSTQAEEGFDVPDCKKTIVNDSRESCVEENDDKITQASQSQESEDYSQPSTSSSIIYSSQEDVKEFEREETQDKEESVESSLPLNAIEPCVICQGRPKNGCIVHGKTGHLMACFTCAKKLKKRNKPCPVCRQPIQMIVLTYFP
SKKanGAS inh = blocks kanamycin growth of S. pyogenes SKKanGAS strain. BacTiter-Glo, 6 h. inhibition, % at 7.5 µM. AID 1662. 300,000 compounds, 1.3% hits;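 active means mean replicate score, as percent of positive control median, at least 50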;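 further: strain carries kanamycin resistance gene driven by streptokinase promoter and grows in 40 µg/ml kanamycin; loss of luminescence reflects streptokinase promoter inhibition or plain growth inhibition; 0% = median of DMSO wells and 100% = positive control at its reference dose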
CSC inhib = blocks cancer stem cells; cancer stem cell-like cells viability, luminescence; inhibition, % at 7.5 µM; 300,000 compounds, 1.1% hits; in the data active means inhibition above about 75%; tested in HMLE shEcad cells
Beta apoptosis = blocks beta cell apoptosis | INS-1E cytokine-induced death, ATP luminescence, 48 h; percent of positive-control rescue, neutral wells zero | protection from apoptosis, % (no concentration beside the values) | 300,000 compounds, 0.8% hits | AID 435005;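 active means Every replicate reaches about 75%, or at least half do and their mean reaches it too, limit read from the data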;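 further: 0% = cytokine-treated negative control wells and 100% = positive control rescue; higher means more ATP so stronger rescue from cytokine killing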
T cruzi inh = T. cruzi replication inhibition; 300,000 compounds, 1.4% hits; T. cruzi beta-gal in NIH3T3, luminescence, 90 h; inhibition, % (test concentration not listed);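 active means mean inhibition across valid replicates above about 55%, limit read from the data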;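 further: signal also drops with host cell toxicity which is not excluded here; 0% = plate median of DMSO wells and 100% = zero luminescence signal; higher percent means less beta-gal luminescence so fewer parasites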
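Material: NIH/3T3 host cells with β-galactosidase reporter T. cruzi; Input: 5,000 host fibroblasts per well; Medium: DMEM, 2% fetal bovine serum; Compound: 50 nL DMSO compound solution per well; Schedule: 3 h host attachment, then at least 90 h co-culture; Detection: luminescent β-galactosidase signal after 60 min lysis.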
Lmaj promast = inhibitors of Leishmania major promastigote growth. inhibition, % at 10 µM. 200,000 compounds, 9% hits. Leishmania major promastigotes, resazurin fluorescence viability; in the data active means inhibition above about 50%;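 further: promastigotes grown with compound for 44 hours at 28 °C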
Starred values were filed as active, the others as inactive; x = no result shown.

SMILES | Mdm2 MdmX PPI | SKKanGAS inh | CSC inhib | Beta apoptosis | T cruzi inh | Lmaj promast
COc1ccc(CCn2c(=N)c(C(=O)NC3CCCC3)cc3c(=O)n4ccccc4nc32)cc1OC | 38.6 | 7.3 | -17.0 | 1.5 | 31.0 | x
O=C(c1cccc(Cl)c1)N1CCN(c2ccccn2)CC1 | 2.0 | 0.5 | 1.7 | 0.9 | -0.6 | -3.6
O=C(Nc1nnc(SCCC2OCCO2)s1)C1CC(=O)N(c2ccc(F)cc2)C1 (stereo not given) | -7.9 | 53.9* | -19.4 | 1.7 | -0.5 | x
CCOC(=O)c1c(C)n(-c2ccc(C)cc2)c2c(C(C(C)=O)C(=O)O)c(Br)c(O)c(O)c12 (stereo not given) | 14.1 | 7.6 | 16.6 | -0.2 | 8.6 | 50.0*
Cc1cc2sc(NC(=O)c3ccco3)nc2cc1Cl | 0.2 | -4.4 | 13.7 | 4.6 | -2.2 | x
CC1=CC(C)(C)n2c(O)c(N=N)c3c(C)c(C)cc1c32 | -23.6 | 67.7* | 3.6 | -0.5 | 9.9 | x
COc1ccc(OC)c(-c2cc(C(=O)N/N=C/c3cc(OC)c(OC)cc3OC)c3ccccc3n2)c1 | 28.4 | 5.2 | -0.8 | -6.3 | -12.2 | x
CCOc1ccc(NS(=O)(=O)c2ccc(C(=O)N(C)CC(=O)Nc3ccc(C)cc3)cc2)cc1 | 10.9 | -3.1 | 1.3 | 1.2 | 23.8 | x
CC1CC(C)CN(S(=O)(=O)c2ccc(C(=O)Nc3nnc(-c4cccs4)o3)cc2)C1 (stereo not given) | 37.5 | 81.9* | 44.5 | x | 23.8 | 99.7*
S=C(Nc1ccc2nsnc2c1)NC1CCCCC1 | 12.3 | 2.5 | 10.0 | -6.5 | 8.5 | 81.6*
CCn1cc(C(C)NC(=O)Nc2ccc3c(c2)OCO3)c(C)n1 (stereo not given) | -6.5 | -8.4 | -8.6 | 0.0 | -9.2 | -1.6
OCC1(CCOc2ccccc2)CCN(Cc2ccc3c(c2)OCCO3)CC1 | -16.7 | -22.5 | -22.1 | -0.4 | 8.1 | 91.8*
Cc1ccc(NC(=O)CCn2c(=O)c3cccn3c3ccccc32)c(C)c1 | -5.0 | 9.2 | -13.7 | 0.9 | 8.3 | x
CC(=O)/C(CN1CCCCC1)=N\O | 12.1 | -2.4 | -4.4 | 0.5 | -11.2 | -3.8
O=C(CSc1nnc(NC(=O)C2CC(=O)N(c3ccc(F)cc3)C2)s1)NCc1ccco1 (stereo not given) | 5.4 | 54.0* | -15.1 | x | -4.4 | x
O=C(COC(=O)CCN1C(=O)C2CC=CCC2C1=O)Nc1ccc(Cl)cc1F (stereo not given) | 12.2 | x | x | -7.8 | x | x
CCCCNC(=S)N(C)/N=C/c1c(C)[nH]c2ccccc12 | 5.3 | -2.7 | -10.4 | 1.5 | -7.1 | 55.8*
COc1cc(CNc2ccc(O)cc2)cc(Br)c1OCc1ccccc1 | 0.6 | 3.6 | 59.5 | 28.6 | -32.4 | 9.5
O=C(c1ccccc1F)N1CCN(CC2CC3C=CC2C3)CC1 (stereo not given) | 18.0 | 2.8 | 18.2 | -6.4 | 5.4 | 58.5*
CCOC(=O)c1c(C)[nH]c(C(=O)OCC(=O)NC(C)(C)C)c1C | 21.2 | 2.5 | -11.0 | 85.5* | 1.4 | 13.3
CCOCCN1CCN(c2c3c(nc4cc(-c5ccc(F)cc5)nn24)CCC3)CC1 | x | -3.8 | x | x | 3.8 | 10.2
COC(=O)c1c(C)oc2ccc(N(C(=O)c3ccncc3)S(=O)(=O)c3ccc4ccccc4c3)cc12 | 41.9 | 15.0 | 7.9 | 105.5* | -33.9 | -5.0
CN(C)S(=O)(=O)c1cccc(NC(=O)c2ccc(OC(F)(F)F)cc2)c1 | 22.5 | 1.5 | -4.9 | -10.0 | -2.0 | 56.9*
COc1cc2c(cc1Cl)C(=O)C(F)(c1ccccc1)C(=O)N2 (stereo not given) | 15.0 | 1.9 | -1.4 | -5.3 | -6.0 | x
Cc1ccccc1/C=N/Nc1ccnc2cc(Cl)ccc12 | x | -28.1 | 83.6* | 95.3* | 60.5* | 97.8*
SMILES | Mdm2 MdmX PPI | SKKanGAS inh | CSC inhib | Beta apoptosis | T cruzi inh | Lmaj promast
C=CCN(C(=O)CCc1ccccc1OC)c1nc(-c2ccc(S(C)(=O)=O)cc2)cs1 | 32.1 | 17.4 | 40.9 | x | 66.2* | x
COc1cccc(-c2nnc(SCc3ccc(C#N)cc3)n2Cc2ccco2)c1 | 21.7 | -9.7 | -8.0 | 11.1 | 17.8 | 12.4
CC1(c2ccc(Cl)cc2)NC(=O)N(CC(=O)N2CCN(S(=O)(=O)c3ccccc3)CC2)C1=O (stereo not given) | -20.5 | -6.5 | 6.4 | -1.3 | -1.4 | x
CN(c1ccc(OCC(=O)OCC(=O)Nc2ccccc2)cc1)S(=O)(=O)c1cccs1 | -20.3 | -7.5 | -1.1 | -1.8 | -9.9 | -5.7
COc1ccc(NC(=O)N(C)C[C@H]2Oc3c(NC(=O)Cc4ccccc4)cccc3C(=O)N([C@H](C)CO)C[C@@H]2C)cc1 | -2.9 | x | x | -2.5 | x | x
Cc1cc(C)c2[nH]c(=O)c(CN(Cc3cccs3)C(=S)NCc3ccco3)cc2c1 | 9.6 | 11.1 | 87.7* | 6.7 | 15.5 | 99.0*
CCOC(=O)C1(CCOc2ccccc2)CCN(Cc2ccc3c(c2)OCCO3)CC1 | 18.9 | -1.2 | 30.4 | 2.9 | 27.5 | 85.9*
CC(C)[C@H](NC(=O)c1ccc(C(C)(C)C)cc1)C(=O)Nc1nnc(C2CC2)s1 | 12.2 | -0.5 | 4.8 | -0.2 | 10.2 | 83.5*
COc1cc2cnc(-c3ccccc3)c(-c3cccc(C(F)(F)F)c3)c2cc1OC | 43.4 | x | 127.8* | 3.8 | x | x
COC(=O)c1ccc(-n2c(C)cc(C(=O)COC(=O)C3=COCCO3)c2C)cc1 | 12.6 | x | x | 6.0 | x | x
Cc1cc(C)c(S(=O)(=O)/N=C2\C=C(NS(=O)(=O)c3ccccc3)C(=O)c3ccccc32)c(C)c1 | 35.9 | 28.2 | -7.2 | x | -6.9 | x
Cc1ccc(Cl)cc1NC(=S)N(Cc1cccnc1)Cc1ccccc1Cl | 4.5 | 6.3 | 5.3 | 3.8 | 72.1* | 98.6*
CCC(=O)c1ccc(OCC(O)CNCc2ccc(F)cc2)cc1 (stereo not given) | 9.5 | 2.1 | -17.4 | 4.9 | 34.1 | 79.7*
O=C(CC1C(=O)CCCC1=O)c1ccccc1 | 23.1 | 6.5 | -10.4 | -18.9 | 1.5 | -4.0
CC(C)(C)c1ccc(OCC(=O)Nc2ccc(C(=O)Nc3ccccc3C(=O)O)cc2)cc1 | 8.7 | 82.5* | 34.5 | -5.5 | -5.3 | x
COc1cccc(C(=O)Nc2nnc(S(=O)(=O)N3CCCC3)s2)c1 | 13.9 | 43.5 | -3.1 | 0.9 | 5.7 | x
C=CCOc1ccc(Br)cc1/C=N/O | 16.9 | -1.6 | -10.6 | -3.9 | 1.5 | 5.9
COc1ccc(N=C2C(=O)Nc3ccccc32)cc1 | 18.2 | -2.8 | 6.8 | -4.4 | 6.3 | 100.0*
CC(=O)N1CCN(C(=O)c2cc(C)nc3ccccc23)CC1 | 23.1 | -0.5 | -12.3 | 0.2 | 0.7 | -3.4
CCOc1ccc(OCCN2CCCCC2)cc1 | -2.2 | -2.0 | 12.9 | -4.9 | 19.5 | 0.6
COc1ccc(-c2ocnc2C(=O)NCc2nn(-c3ccccc3)nc2C)cc1 | 44.2 | -7.7 | 14.5 | 65.6 | x | x
COc1ccc(OC)c(NC(=O)c2ccc(NC3=NC4CS(=O)(=O)CC4S3)cc2)c1 (stereo not given) | 35.1 | 0.6 | x | -6.0 | -6.1 | x
O=c1[nH]cnc2cc(-c3ccc(Br)cc3)sc12 | -30.1 | 13.3 | 20.5 | -2.9 | -2.8 | x
